Measurements pooled from the literature.
Organism: Staphylococcus aureus
Effect on: microbial growth

`c1ccc2c(-c3nc4ccccc4[nH]3)c3ccccc3cc2c1` has an MIC of 32 µg/mL (broth dilution; ATCC29213 MSSA).
`O=C(Nc1ncc([N+](=O)[O-])s1)C1CCCCC1` gave an MIC of 125 µM (broth dilution; MRSA).
The MIC of `COc1cc(OC)c2cc(C(=O)NCc3ccc(C)cc3)cc(O)c2c1` is reported as 32 µg/mL (broth dilution; ATCC29213 MSSA).
For `COc1cccc(OC)c1C(=O)N[C@@H]1C(=O)N2[C@@H]1SC(C)(C)[C@@H]2C(=O)O`, the MIC was 18.8 µM (broth dilution; BAA1707 MRSA; drug-resistant strain).
The MIC of `C=CCn1c(-c2ccc([N+](=O)[O-])cc2)nc2ccc(C)cc21` is reported as 32 µg/mL (broth dilution; ATCC29213 MSSA).
With `CN[C@H](CC(C)C)C(=O)N[C@H]1C(=O)N[C@@H](CC(N)=O)C(=O)N[C@H]2C(=O)N[C@H]3C(=O)N[C@H](C(=O)N[C@H](C(=O)O)c4cc(O)cc(O)c4-c4cc3ccc4O)[C@H](O)c3ccc(c(Cl)c3)Oc3cc2cc(c3O[C@@H]2O[C@H](CO)[C@@H](O)[C@H](O)[C@H]2O[C@H]2C[C@](C)(N)[C@H](O)[C@H](C)O2)Oc2ccc(cc2Cl)[C@H]1O` the MIC was 1 µg/mL (broth dilution; ATCC43300 MRSA; 18 h).
For `Cc1c(CN(C)C(=O)/C=C/c2cnc3c(c2)CC(CCN)C(=O)N3)oc2ccccc12.Cl` (stereo not shown), the MIC was 0.125 µg/mL (broth dilution; ATCC29213).
`O=C(O)c1cn(C2CC2)c2cc(N3CCNCC3)c(F)cc2c1=O` gave an MIC of 1.6 µg/mL.
`Oc1ccccc1-c1nc2ccccc2[nH]1` has an MIC of 256 µg/mL (broth dilution; ATCC29213 MSSA).
`O=C(O)c1cn(C2CC2)c2cc(N3CCNCC3)c(F)cc2c1=O` has an MIC of 0.49 µg/mL (broth dilution; ATCC25923).
For `CC1CCN(CCCN2/C(=C/c3cc[n+](C)c4ccccc34)Sc3ccccc32)CC1.[I-]`, the MIC was 2 µg/mL (broth dilution; ATCCBAA44).
The MIC of `CCCCCCC#Cc1cncc(-c2nnc(SCc3ccc(Cl)c(F)c3)n2C)c1` is reported as at least 20 µg/mL (MRSA; drug-resistant strain).
`CCOc1ccc(-c2nc3cc(-c4nc5cc(N6CCN(C)CC6)ccc5[nH]4)ccc3[nH]2)cc1` gave an MIC of 2 to 4 µg/mL (broth dilution; 33591; 24 h).
With `CN[C@H](CC(C)C)C(=O)N[C@H]1C(=O)N[C@@H](CC(N)=O)C(=O)N[C@H]2C(=O)N[C@H]3C(=O)N[C@H](C(=O)N[C@H](C(=O)O)c4cc(O)cc(O)c4-c4cc3ccc4O)[C@H](O)c3ccc(c(Cl)c3)Oc3cc2cc(c3O[C@@H]2O[C@H](CO)[C@@H](O)[C@H](O)[C@H]2O[C@H]2C[C@](C)(N)[C@H](O)[C@H](C)O2)Oc2ccc(cc2Cl)[C@H]1O` the MIC was 1 µg/mL (broth dilution; ATCCBAA44).
`COc1c(C)c(OCc2ccccc2)c(C)c(O)c1C(=O)/C=C/c1ccccc1` gave an MIC of 5000 µg/mL (broth dilution; ATCC25923).
`Cc1ccc(-n2nc(C(C)(C)C)cc2NC(=O)Nc2ccc(OCCN3CCOCC3)c3ccccc23)cc1` has an MIC of over 30 µM (NCTC8325).
With `O=C(O)c1cn(C2CC2)c2cc(N3CCNCC3)c(F)cc2c1=O` the MIC was 8 µg/mL (broth dilution; ATCC29213 MSSA).
With `O=C(O)CN1C(=O)/C(=C/c2c3ccccc3c(-c3ccc(N(c4ccccc4)c4ccccc4)cc3)c3ccccc23)SC1=S` the MIC was over 1000 µg/mL (broth dilution; ATCC25923).
For `CC(C)Oc1c(NC(=O)c2ccc(NC(=O)[C@H](CC(N)=O)NC(=O)c3ccc(NC(=O)C(C)Sc4ccc(C#N)cc4)cc3)cc2)ccc(C(=O)Nc2ccc(C(=O)O)cc2)c1O` (stereo partly shown), the MIC was over 64 µg/mL (ATCC29213).
`Brc1ccc(NCc2ccc(Oc3ccccn3)cc2)cc1` gave an MIC of over 6.2 µg/mL.
`C/C=C(\C)c1cc(OC(=O)c2c(C)c(Cl)c(O)c(Cl)c2O)c(C)c(O)c1C(=O)O` gave an MIC of 64 µg/mL (broth dilution; ATCC29213).
`CC[C@H]1OC(=O)[C@H](C)[C@@H](O[C@H]2C[C@@](C)(OC)[C@@H](O)[C@H](C)O2)[C@H](C)[C@@H](O[C@@H]2O[C@H](C)C[C@H](N(C)C)[C@H]2O)[C@](C)(O)C[C@@H](C)C(=O)[C@H](C)[C@@H](O)[C@]1(C)O` gave an MIC of over 100 µM (156; clinical isolate).
`CC(C)Oc1c(NC(=O)c2ccc(NC(=O)[C@H](CC(N)=O)NC(=O)c3ccc(NC(=O)c4ccc(C#N)cn4)cc3)cc2)ccc(C(=O)Nc2ccc(C(=O)O)cc2)c1O` gave an MIC of at most 0.03 µg/mL (ATCC29213).
For `CC(=O)NC[C@H]1CN(c2ccc(N3CCOCC3)c(F)c2)C(=O)O1`, the MIC was 2 µg/mL (broth dilution; MRSA NRS384 USA300; drug-resistant strain).
`C/C=C(\C)c1cc(O)c(C)c(OC(=O)c2c(C)cc(O)c(Cl)c2O)c1` has an MIC of 16 µg/mL (broth dilution; 16339).
The MIC of `CC(C)Oc1c(NC(=O)c2ccc(NC(=O)[C@H](CC(N)=O)NC(=O)c3ccc(-c4nn[nH]c4-c4ccc(C#N)cc4)cc3)cc2)ccc(C(=O)Nc2ccc(C(=O)O)cc2)c1O` is reported as over 64 µg/mL (ATCC29213).
For `COc1c(C)c(OS(=O)(=O)c2ccc3ccccc3c2)c(C)c(OS(=O)(=O)c2ccc3ccccc3c2)c1C(=O)/C=C/c1ccccc1`, the MIC was 5000 µg/mL (broth dilution; ATCC25923).
`CS(=O)(=O)c1cccc(-c2nnc(NC(=O)c3ccc(-c4ccccc4)cc3)o2)c1` has an MIC of over 128 µg/mL.
With `O=C1NC(=S)N/C1=C\c1c2ccccc2c(-c2ccc(N(c3ccccc3)c3ccccc3)cc2)c2ccccc12` the MIC was over 1000 µg/mL (broth dilution; ATCC25923).
For `O=C(Nc1ccc(F)cc1)c1ccccc1O`, the MIC was 32 µg/mL (broth dilution; ATCC29213).
`CC(C)Oc1c(NC(=O)c2ccc(NC(=O)[C@H](CC(N)=O)NC(=O)c3ccc(CNC(=O)c4ccc(C#N)cc4)cc3)cc2)ccc(C(=O)Nc2ccc(C(=O)O)cc2)c1O` gave an MIC of over 64 µg/mL (ATCC29213).
For `O=C1NC(=S)N/C1=C\c1ccc(-c2ccc(N(c3ccccc3)c3ccccc3)cc2)c2ccccc12`, the MIC was over 1000 µg/mL (broth dilution; ATCC43300).
`Fc1cccc(Cl)c1-c1nc2ccccc2[nH]1` has an MIC of 64 µg/mL (broth dilution; ATCC29213 MSSA).
The MIC of `Cn1cc(NC(=O)C(CC(N)=O)NC(=O)c2ccc(NC(=O)c3ccc(C#N)cc3)cc2)cc1-c1nc2ccc(C(=O)Nc3ccc(C(=O)O)cc3)c(O)c2[nH]1` (stereo not shown) is reported as over 64 µg/mL (ATCC29213).
The MIC of `O=C(CCCN1CCC(O)(c2ccc(Cl)cc2)CC1)c1ccc(Br)cc1` is reported as over 128 µg/mL.
For `CCn1cc(C(=O)O)c(=O)c2cc(F)c(N3CCNCC3)cc21`, the MIC was under 5 µg/mL (broth dilution; ATCC11632; 18 h).
`CC[C@H](CO)Nc1nc(NCc2ccccc2)c2ncn(C(C)C)c2n1` has an MIC of over 30 µM (NCTC8325).
With `Cc1ccc2nc(-c3ccc([N+](=O)[O-])cc3)n(Cc3ccccc3)c2c1` the MIC was 8 µg/mL (broth dilution; ATCC29213 MSSA).
`C/C=C(\C)c1cc(OC(=O)c2c(O)c(C)c(O)c(Cl)c2/C(C)=C/C)c(C)c(O)c1C(=O)O` gave an MIC of over 64 µg/mL (broth dilution; 6917).
`Cc1ccc2nc(-c3ccc(Cl)c(Cl)c3)[nH]c2c1` gave an MIC of 16 µg/mL (broth dilution; ATCC29213 MSSA).
For `O=[N+]([O-])c1cnc2ccc(F)cc2c1O`, the MIC was over 128 µg/mL.
`CC1=NN(CNc2ccccc2)C(=O)C1=NNn1c(-c2ccccc2)nc2ccccc2c1=O` gave an MIC of 221 µM (broth dilution; 24 h).
`Cn1cc(C2=C(c3ccc(Cl)cc3Cl)C(=O)NC2=O)c2ccccc21` has an MIC of over 30 µM (NCTC8325).
`CN[C@H](CC(C)C)C(=O)N[C@H]1C(=O)N[C@@H](CC(N)=O)C(=O)N[C@H]2C(=O)N[C@H]3C(=O)N[C@H](C(=O)N[C@H](C(=O)O)c4cc(O)cc(O)c4-c4cc3ccc4O)[C@H](O)c3ccc(c(Cl)c3)Oc3cc2cc(c3O[C@@H]2O[C@H](CO)[C@@H](O)[C@H](O)[C@H]2O[C@H]2C[C@](C)(N)[C@H](O)[C@H](C)O2)Oc2ccc(cc2Cl)[C@H]1O` gave an MIC of 1 µg/mL (broth dilution; ATCC29213).
`O=C(c1ccc(/C=C/c2n[nH]c3ccccc23)cc1)N1CCNCC1` has an MIC of over 30 µM (NCTC8325).
The MIC of `O=C(O)CN1C(=O)/C(=C/c2c3ccccc3c(-c3ccc(N(c4ccccc4)c4ccccc4)cc3)c3ccccc23)NC1=S` is reported as over 1000 µg/mL (broth dilution; ATCC6538).
